Data published in ChEMBL document CHEMBL3046297, “Molecular design of antifungal agents” (J Agric Food Chem, 2002).
Converted amounts (≈) assume the structure as drawn. The source made the active and inactive calls. The rule behind the calls is not given here.

Key:
[1] = tested on: Radical scavenging activity; experiment: Antioxidant activity assessed as DPPH free radical scavenging activity after 20 min; type: functional
How it was run: (§1)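 DPPH scavenging. The mix held 100 mM acetate buffer pH 5.5, ethanol, ethanolic DPPH and sample. It stood 20 min at room temperature, then absorbance was read at 517 nm. Results are % decrease versus a DPPH control. IC50 was interpolated from concentration-inhibition curves, as the mean of triplicates.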

[2] = tested on: Saccharomyces cerevisiae; experiment: Antifungal activity against Saccharomyces cerevisiae ATCC 7754 after 48 hr by broth macrodilution method; conditions: ATCC 7754, 48 h
[3] = tested on: Saccharomyces cerevisiae; experiment: microbe, parasite or virus in culture; type: functional; conditions: ATCC 7754, 48 h
[4] = tested on: Saccharomyces cerevisiae; experiment: microbe, parasite or virus in culture; type: functional; conditions: ATCC 7754, 48 h; remark: listed apart in the source
[5] = tested on: Saccharomyces cerevisiae; experiment: microbe, parasite or virus in culture; type: functional; conditions: ATCC 7754, 48 h; remark: listed apart in the source
[6] = tested on: Saccharomyces cerevisiae; experiment: microbe, parasite or virus in culture; type: functional; conditions: ATCC 7754, 48 h; remark: listed apart in the source
[7] = tested on: Saccharomyces cerevisiae; experiment: Antifungal activity against Saccharomyces cerevisiae ATCC 7754 at MFC to 4 times MFC treated 24 hr after incubation measured up to 30 hr; type: functional, organism-based
How it was run: (§2)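 Growth-stage kill test. Yeast at 10^5 cells/mL was inoculated into ME broth. Compound at MFC, 2× MFC or 4× MFC was added after 0, 4 or 24 h of incubation, and viable cells were then followed over time.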

[8] = tested on: Saccharomyces cerevisiae; experiment: Antifungal activity against Saccharomyces cerevisiae ATCC 7754 at MFC after 2 hr; type: functional, organism-based
How it was run: (§3)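 Time-kill assay. A 5-h, 30 °C preculture was inoculated into ME broth containing compound, initial 5.8 × 10^5 CFU/mL, then grown at 30 °C without shaking. Samples were taken at selected times over 48 h, serially diluted in sterile saline and plated on YPD agar. Plates were incubated 24 h at 30 °C before counting viable CFU.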

[9] = tested on: Saccharomyces cerevisiae; experiment: Antifungal activity against Saccharomyces cerevisiae ATCC 7754 at MFC to 4 times MFC treated 4 hr after incubation measured up to 30 hr; type: functional, organism-based; how it was run: as §2
[10] = tested on: Saccharomyces cerevisiae; experiment: Antifungal activity against Saccharomyces cerevisiae ATCC 7754 at 3.13 to 12.5 ug/ml after 1 hr by time kill analysis; type: functional, organism-based; how it was run: as §3
[11] = tested on: Saccharomyces cerevisiae; experiment: Drug uptake in Saccharomyces cerevisiae ATCC 7754 at 50 to 100 ug/ml after 5 seconds; type: ADME, organism-based; conditions: in vivo, 5 s
How it was run: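 Adsorption to cells. Yeast grown overnight with shaking in YPD at 30 °C was washed twice in 50 mM MOPS pH 6.0. Compound was mixed with or without cells (10^8 cells/mL) in this buffer at 30 °C and vortexed 5 s. After 2 min centrifugation, supernatant absorbance was read at 272 nm.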

[12] = tested on: Saccharomyces cerevisiae; experiment: Antifungal activity against Saccharomyces cerevisiae ATCC 7754 at 12.5 to 50 ug/ml after 1 hr by time kill analysis; type: functional, organism-based; how it was run: as §3
[13] = tested on: Radical scavenging activity; experiment: Antioxidant activity assessed as DPPH free radical scavenging activity up to 800 ug/ml after 20 min; type: functional; how it was run: as §1

SMILES | MFC [2] [µg/mL] | MIC [2] [µg/mL] | further results
CCCCCCCCCOC(=O)c1ccc(O)c(OC)c1 | > 400 | > 400 | Activity [1]: Active
CCCCCCCCCOC(=O)c1cc(O)cc(O)c1 [NONYL 3,5-DIHYDROXYBENZOATE] | > 400 | > 400 | Activity [1]: inactive
CCCCCCCCO [OCTANOL] | 800 (≈ 6140 µM) | 200 (≈ 1540 µM) | 
CCCCCCCCCCCCO [DODECANOL] | > 1600 |  | 
O=C(O)c1ccccc1 [BENZOIC ACID] | 1600 (≈ 13100 µM) | 800 (≈ 6550 µM) | MIC [3]: > 1600 µg/mL; MIC [4]: > 1600 µg/mL; MFC [5]: 1600 µg/mL (≈ 13100 µM); MIC [5]: 800 µg/mL (≈ 6550 µM); MFC [6]: 1600 µg/mL (≈ 13100 µM); MIC [6]: 800 µg/mL (≈ 6550 µM)
CCCCCCCCCO [NONANOL] | 200 (≈ 1390 µM) | 100 (≈ 693 µM) | 
O=C(O)c1ccc(O)c(O)c1 [PROTOCATECHUIC ACID] | > 3200 | 3200 (≈ 20800 µM) | 
CCCCCCCCCCCCCO [TRIDECAN-1-OL] |  | > 1600 | 
CCCCCCCCCOC(=O)c1ccccc1 [NONYL BENZOATE] |  | > 400 | Activity [1]: inactive
O=C(O)c1cccc(O)c1 [3-HYDROXYBENZOIC ACID] | > 3200 | 3200 (≈ 23200 µM) | 
C/C=C/C=C/C(=O)O [SORBIC ACID] |  |  | MIC [3]: > 1600 µg/mL; MIC [4]: > 1600 µg/mL; MFC [5]: 1600 µg/mL (≈ 14300 µM); MIC [5]: 400 µg/mL (≈ 3570 µM); MFC [6]: 3200 µg/mL (≈ 28500 µM); MIC [6]: 800 µg/mL (≈ 7130 µM)
CCCCCCCCCOC(=O)c1cccc(O)c1 [NONYL 3-HYDROXYBENZOATE] | > 400 | > 400 | Activity [1]: inactive
CCCCCCCO [1-HEPTANOL] | > 1600 | 800 (≈ 6880 µM) | 
O=C(OC1CCC2CCCCC2C1)c1cc(O)c(O)c(O)c1 (configuration not stated) [DECAHYDRO-2-NAPHTHYL GALLATE] | 50 (≈ 163 µM) | 50 (≈ 163 µM) | 
CCCCCCCCCOC(=O)c1cc(O)c(O)c(O)c1 [NONYL GALLATE] | 12.5 (≈ 42.2 µM) | 6.25 (≈ 21.1 µM) | MFC [3]: 25 µg/mL (≈ 84.4 µM); MIC [3]: 12.5 µg/mL (≈ 42.2 µM); Activity [7]: Active; Activity [1]: Active; Activity [8]: Active; Activity [9]: Active; Activity [10]: Active; MFC [4]: 50 µg/mL (≈ 169 µM); MIC [4]: 25 µg/mL (≈ 84.4 µM); MFC [5]: 12.5 µg/mL (≈ 42.2 µM); MIC [5]: 6.25 µg/mL (≈ 21.1 µM); Drug uptake [11]: Active; MFC [6]: 12.5 µg/mL (≈ 42.2 µM); MIC [6]: 6.25 µg/mL (≈ 21.1 µM)
CCCCCCCCCOC(=O)c1ccc(O)cc1 [NONYL 4-HYDROXYBENZOATE] |  | > 400 | Activity [1]: inactive
CCCCCCCCCCCO [UNDECANOL] | 25 (≈ 145 µM) | 25 (≈ 145 µM) | 
CCCCCCOC(=O)c1ccc(O)c(O)c1 [HEXYL 3,4-DIHYDROXYBENZOATE] | 400 (≈ 1680 µM) | 400 (≈ 1680 µM) | 

SMILES | MFC [2] [µg/mL] | MIC [2] [µg/mL] | further results
COC(=O)c1cc(O)c(O)c(O)c1 [GALLIC ACID METHYL ESTER] |  | > 3200 | 
CCCCCCCCCOC(=O)c1ccc(O)c(O)c1 [NONYL 3,4-DIHYDROXYBENZOATE] | 12.5 (≈ 44.6 µM) | 6.25 (≈ 22.3 µM) | Activity [1]: Active
O=C(O)c1cc(O)cc(O)c1 [3,5-DIHYDROXYBENZOIC ACID] | > 3200 | 3200 (≈ 20800 µM) | 
O=C(O)c1ccc(O)cc1 [PARABEN] | > 3200 | 1600 (≈ 11600 µM) | 
CCCCCCO [1-HEXANOL] | > 1600 | > 1600 | 
CC(C)=CCC/C(C)=C/COC(=O)c1cc(O)c(O)c(O)c1 [Geranyl gallate] | 50 (≈ 163 µM) | 50 (≈ 163 µM) | Activity [12]: Active
CCCCCCCCCOC(=O)c1ccc(OC)c(O)c1 | > 400 | > 400 | Activity [1]: Active
CCCCCCCCCCCOC(=O)c1cc(O)c(O)c(O)c1 [UNDECYL GALLATE] | > 1600 | > 1600 | 
CCCCCCCCCCO [DECANOL] | 50 (≈ 316 µM) | 50 (≈ 316 µM) | 
CCCCCCCCCCCCOC(=O)c1cc(O)c(O)c(O)c1 [DODECYL GALLATE] | > 1600 | > 1600 | Drug uptake [11]: Active
CCCCCCCOC(=O)c1cc(O)c(O)c(O)c1 [HEPTYL GALLATE] | 100 (≈ 373 µM) | 100 (≈ 373 µM) | 
O=C(O)c1cc(O)c(O)c(O)c1 [GALLIC ACID] |  | > 3200 | 
CCCCCCOC(=O)c1cc(O)cc(O)c1 [HEXYL 3,5-DIHYDROXYBENZOATE] |  | > 800 | Activity [13]: inactive
CCCCCCOC(=O)c1ccc(O)cc1 [HEXYL 4-HYDROXYBENZOATE] |  | > 800 | Activity [13]: inactive
CCCCCCOC(=O)c1cc(O)c(O)c(O)c1 [HEXYL GALLATE] | 400 (≈ 1570 µM) | 400 (≈ 1570 µM) | 
CCCOC(=O)c1cc(O)c(O)c(O)c1 [PROPYL GALLATE] | > 3200 | 3200 (≈ 15100 µM) | 
CCCCCCCCCCOC(=O)c1cc(O)c(O)c(O)c1 [DECYL GALLATE] | 25 (≈ 80.5 µM) | 12.5 (≈ 40.3 µM) | 
